ChEMBL document CHEMBL1152919, “Chloro-oxime derivatives as novel small molecule chaperone amplifiers” (Bioorg Med Chem Lett, 2009)
Several values for one entry are separate records, joined by “and”; a condition that tells them apart may be missing. Equal entries are not always repeated. Activity calls are given as the source filed them. The rule behind the calls is not given here.

How the values were obtained:
[1] = Cytotoxicity against human HeLa cells by MTS assay; format: cell-based
SK-N-SH = test: Cytoprotective activity against 26S proteasome inhibitor MG132-induced stress in human SK-N-SH cells assessed as cell viability treated 1 hr before MG132 challenge measured after 24 hrs; format: functional, cell-based
Outline: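 SK-N-SH cells, 12,500/well, exposed to compound 1 h ahead of MG-132 (5 µM final), then 24 h. Viability by ATPlite-1step luminescence; increased ATP% = (RLU compound − RLU DMSO)/RLU DMSO ×100, with DMSO as negative control. Tested 0.3–80 µM in twofold steps; EC50 from nonlinear regression curve fit; max cytoprotection >60% scored active.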

[2] = Cytotoxicity against human SK-N-SH cells by MTS assay; format: cell-based
Outline: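 SK-N-SH cells, 14,000/well, seeded in DMEM with 10% FBS 18 h before compound (1:200 dilution; final 0.3–80 µM). MTS read-out; % inhibition = (MTS DMSO − MTS compound)/MTS DMSO ×100; CC50 by nonlinear regression; average SD across runs 14%.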

[3] = target: T1, Heat shock factor protein 1 (Homo sapiens) (UniProt Q00613); test: Transcriptional activation of HSF1 in human HeLa cells assessed as granule formation treated for 3 hrs at 37 degC without heat shock by immunocytochemical staining
T1 sequence (whole entry): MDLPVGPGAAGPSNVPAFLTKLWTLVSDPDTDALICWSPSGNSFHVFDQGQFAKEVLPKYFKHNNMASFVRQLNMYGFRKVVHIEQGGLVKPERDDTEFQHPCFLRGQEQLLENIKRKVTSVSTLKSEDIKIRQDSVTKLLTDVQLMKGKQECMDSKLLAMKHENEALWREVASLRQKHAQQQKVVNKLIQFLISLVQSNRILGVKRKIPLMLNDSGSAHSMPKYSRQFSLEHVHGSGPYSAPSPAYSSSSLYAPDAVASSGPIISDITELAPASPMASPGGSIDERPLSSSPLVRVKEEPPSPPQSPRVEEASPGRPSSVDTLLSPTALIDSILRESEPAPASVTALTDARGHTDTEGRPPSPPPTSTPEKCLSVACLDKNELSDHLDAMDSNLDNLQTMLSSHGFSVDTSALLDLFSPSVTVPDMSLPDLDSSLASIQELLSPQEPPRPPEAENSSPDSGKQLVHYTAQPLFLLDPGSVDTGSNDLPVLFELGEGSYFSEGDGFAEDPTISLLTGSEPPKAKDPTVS

[4] = target: T2, Heat shock factor protein 1 (Homo sapiens, UniProt Q00613); test: Transcriptional activation of HSF1 in heat shock stress-induced human HeLa cells assessed as granule formation at 80 uM treated 1 hr before heat shock challenge measured after 2 hrs by immunocytochemical staining; format: cell-based
T2 sequence (Q00613 whole entry): T1 sequence (whole entry)

[5] = target: T1, Heat shock factor protein 1 (Homo sapiens); test: Transcriptional activation of HSF1 in heat shock stress-induced human HeLa cells assessed as granule formation treated 1 hr before heat shock challenge measured after 2 hrs by immunocytochemical staining; format: cell-based
Outline: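 HeLa cells given compound 1 h, then heat shock at 41 °C for 2 h without recovery; HSF1 immunocytochemical staining, quantified by high-content imaging. Range 0.3–80 µM, twofold dilution, 200-fold overall.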

[6] = Homo sapiens, SK-N-SH, read-out: EC50

Compound | CC50 [1] [µM] | EC50 (SK-N-SH; sk-n-sh) | CC50 [2] [µM] | EC50 (SK-N-SH; [6]) [µM] | Activity [3] | Activity [4] | Activity [5]
O=C(NOCC(O)CN1CCCCC1)c1nc2ccccc2o1 (stereo unspecified) | > 80 | Not Active | > 80 |  |  |  | 
OC(CO/N=C(\Cl)c1nc2cc(Cl)ccc2o1)CN1CCCCC1 (stereo unspecified) | 31.4 |  | 23.2 | 6.3 | inactive |  | 
Cc1ccc2oc(/C(Cl)=N/OCC(O)CN3CCCCC3)nc2c1 (stereo unspecified) |  |  | 34.6 | 9.5 | inactive |  | 
OC(CO/N=C(\Cl)c1nc2c(F)cccc2o1)CN1CCCCC1 (stereo unspecified) | 40.2 |  | 20.3 | 6.9 | inactive |  | 
OC(CO/N=C(\Cl)c1nc2ccc(F)cc2o1)CN1CCCCC1 (stereo unspecified) | > 80 |  | 37.3 | 11 | inactive |  | 
OC(CO/N=C(\Cl)c1nc2ccccc2o1)CN1CCOCC1 (stereo unspecified) | > 80 |  | > 80 | 61.7 |  |  | 
CCC(C)N(CC(O)CO/N=C(\Cl)c1nc2ccccc2o1)C(C)CC (stereo unspecified) |  |  | 54.2 | 20.9 | inactive | 62% and 25% | inactive
OC(CO/N=C(\Cl)c1nc2cc(F)ccc2o1)CN1CCCCC1 (stereo unspecified) | > 80 |  | 62.4 | 12 | inactive |  | 
CCCN(CCC)CC(O)CO/N=C(\Cl)c1nc2ccccc2o1 (stereo unspecified) |  |  | 46.4 | 10.2 | inactive |  | 
CCCN(CC)CC(O)CO/N=C(\Cl)c1nc2ccccc2o1 (stereo unspecified) | 40.7 |  | 42.1 | 12.4 | inactive |  | 
OC(CO/N=C(\Cl)c1nc2ccc(Cl)cc2o1)CN1CCCCC1 (stereo unspecified) | 44.2 |  | 20 | 9 | inactive |  | 
OC(CO/N=C(/c1nc2ccccc2o1)C(F)(F)F)CN1CCCCC1 (stereo unspecified) | > 80 | Not Active | > 80 |  |  |  | 
CCS(=O)(=O)c1ccc2oc(/C(Cl)=N/OCC(O)CN3CCCCC3)nc2c1 (stereo unspecified) | 41.4 |  | 44.2 | 5.9 | inactive |  | 
CC(C)N(CCCF)CC(O)CO/N=C(\Cl)c1nc2ccccc2o1 (stereo unspecified) | 33.8 |  | 46 | 10.1 | inactive |  | 
CO/C(=N\OCC(O)CN1CCCCC1)c1nc2ccccc2o1 (stereo unspecified) | > 80 | Not Active | > 80 |  |  |  | 
C/C(=N\OCC(O)CN1CCCCC1)c1nc2ccccc2o1 (stereo unspecified) | > 80 | Not Active | > 80 |  |  |  | 
CN(C)S(=O)(=O)c1ccc2nc(/C(Cl)=N/OCC(O)CN3CCCCC3)oc2c1 (stereo unspecified) | 45.1 |  | 42.4 | 7.9 | inactive |  | 
OC(CO/N=C(\Cl)c1nc2ccccc2o1)CN1CCC(F)(F)CC1 (stereo unspecified) | > 80 |  | > 80 | 26.4 | inactive | 49% | 
OC(CO/N=C(\Cl)c1nc2cccc(F)c2o1)CN1CCCCC1 (stereo unspecified) | 19.3 |  | 16.9 | 3.8 | inactive |  | 

Compound | CC50 [1] [µM] | EC50 (SK-N-SH; sk-n-sh) | CC50 [2] [µM] | EC50 (SK-N-SH; [6]) [µM] | Activity [3] | Activity [4] | Activity [5]
Cl/C(=N\OCCCN1CCCCC1)c1nc2ccccc2o1 | > 80 |  | > 80 | 58.7 |  |  | 
Cc1ccc2nc(/C(Cl)=N/OCC(O)CN3CCCCC3)oc2c1 (stereo unspecified) | 18.8 |  | 28 | 6.1 | inactive |  | 
CC1CCCC(C)N1CC(O)CO/N=C(\Cl)c1nc2ccccc2o1 (stereo unspecified) | 78.9 |  | 36.2 | 11.1 | inactive |  | 
OC(CO/N=C(\Cl)c1nc2ccccc2s1)CN1CCCC1 (stereo unspecified) | 60.1 | Not Active | 31.1 |  | inactive |  | 
OC(CO/N=C(\Cl)c1nc2ccccc2s1)CN1CCCCC1 (stereo unspecified) | 49.1 |  | 26.5 | 13.5 | inactive |  | 
OC(CO/N=C/c1nc2ccccc2o1)CN1CCCCC1 (stereo unspecified) | > 80 | Not Active | > 80 |  |  |  | 
CC(=O)NCC(O)CO/N=C(\Cl)c1nc2ccccc2o1 (stereo unspecified) | > 80 |  | > 80 | 41.9 |  |  | 
CCN(CC)CC(O)CO/N=C(\Cl)c1nc2ccccc2o1 (stereo unspecified) |  |  | 36.2 | 10.2 | inactive |  | 
CC(C)(C)NCC(O)CO/N=C(\Cl)c1nc2ccccc2o1 (stereo unspecified) | 55.4 | Not Active | 24.7 |  | inactive |  | inactive
CS(=O)(=O)NCC(O)CO/N=C(\Cl)c1nc2ccccc2o1 (stereo unspecified) | 48.5 |  | > 80 | 39.3 |  |  | 
OC(CO/N=C(\Cl)c1nc2ccccc2o1)CN1CCCC(F)C1 (stereo unspecified) | 52.7 |  | 49.8 | 20 | inactive |  | 
CC(C)N(CC(O)CO/N=C(\Cl)c1nc2ccccc2o1)C(C)(C)C (stereo unspecified) | 30.8 |  | 40.3 | 9.9 | inactive |  | 
CC1CC(C)CN(CC(O)CO/N=C(\Cl)c2nc3ccccc3o2)C1 (stereo unspecified) | 55.3 |  | 34 | 9.3 | inactive |  | 
CCCCN(CCCC)CC(O)CO/N=C(\Cl)c1nc2ccccc2o1 (stereo unspecified) | > 80 |  | 41 | 22.3 | inactive |  | 
CC(C)N(CC(O)CO/N=C(\Cl)c1nc2ccccc2o1)CC1CC1 (stereo unspecified) | 24.4 |  | 32.7 | 6.3 | inactive |  | 
OC(CO/N=C(\Cl)c1nc2c(ccc3ccccc32)o1)CN1CCCCC1 (stereo unspecified) | 18.9 |  | 17.4 | 5.2 | inactive |  | 
OC(CO/N=C(\Cl)c1cc2ccccc2s1)CN1CCCCC1 (stereo unspecified) | > 80 | Not Active | 67.7 |  |  |  | 
OC(CO/N=C(\Cl)c1cc2ccccc2o1)CN1CCCCC1 (stereo unspecified) | > 80 | Not Active | > 80 |  |  |  | 
CC(C)N(CCO)CC(O)CO/N=C(\Cl)c1nc2ccccc2o1 (stereo unspecified) | 50.2 |  | 30.6 | 8.2 | inactive |  | 
